Screens deposited in PubChem by several laboratories.
NR2E3 ag-1 – agonists of human nuclear receptor NR2E3. inhibition of corepressor binding, % at 4.78 µM. AID 2300. Q9Y5X4. 320,000 tested, 0.12% active. GST-NR2E3/biotin-RetCOR TR-FRET, 1536-well;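 active = percent inhibition above the cutoff of mean plus 3 SD of all tested compounds, set per screening campaign, cut at about 20% in these data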;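 also: 0% = DMSO wells and 100% = biotin wells as full block of FRET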
Target sequence (Q9Y5X4 whole entry, looked up): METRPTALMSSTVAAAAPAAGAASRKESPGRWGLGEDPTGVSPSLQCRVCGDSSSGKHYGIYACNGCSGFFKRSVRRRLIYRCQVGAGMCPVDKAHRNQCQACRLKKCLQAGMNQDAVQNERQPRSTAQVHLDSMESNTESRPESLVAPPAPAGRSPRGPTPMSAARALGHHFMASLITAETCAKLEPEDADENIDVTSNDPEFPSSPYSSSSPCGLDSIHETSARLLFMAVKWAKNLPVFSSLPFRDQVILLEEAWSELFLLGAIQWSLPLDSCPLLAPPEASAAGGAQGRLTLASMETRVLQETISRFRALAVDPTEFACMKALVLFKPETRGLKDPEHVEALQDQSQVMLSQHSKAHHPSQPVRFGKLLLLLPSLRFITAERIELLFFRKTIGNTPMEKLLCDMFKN
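Format: 1536-well format; test system: GST-NR2E3 and biotin-RetCOR proteins; read-out basis: percent inhibition of TR-FRET ratio; timing: 5 h incubation at 4 °C; detection: time-resolved FRET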
NR2E3 ag-2 – activates human NR2E3 receptor. Q9Y5X4. CHO-S Gal4-NCOR/VP16-NR2E3 two-hybrid, luciferase. inhibition of corepressor binding, % at 3.98 µM. 360,000 tested, 0.35% active. AID 602229;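 active = inhibition above the mean of all tested compounds plus 3 SD, cut at about 70% in these data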;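 also: 0% = DMSO with NR2E3 transfected cells and 100% = cells lacking NR2E3 construct; higher means lower luciferase signal from less NR2E3 corepressor binding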
697 NFkB inh – inhibitors of the PMA/ionomycin-induced NF-kB reporter in 697 B cells. 697 B-cell NF-kB luciferase reporter, 16 h. inhibition, % at 4 µM. 330,000 tested, 0.33% active; in the data active = inhibition above about 35%
GalR3 antag – human GalR3 antagonism. HEK293 GalR3-CNG cAMP membrane potential fluorescence; galR3 body fused to GalR1 C-terminus. inhibition, % at 3 µM. 360,000 tested, 0.44% active;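 active = inhibition above the screen-wide average plus 3 SD, cut at about 13% in these data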;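 also: forskolin and galanin both at EC90 stimulate the cells; cAMP rise reported by CNG channel membrane potential dye signal; 0% = forskolin plus galanin with DMSO and 100% = forskolin alone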
GASC-1 inh – inhibitors of human GASC-1 (JMJD2C) demethylase. Q9H3R0. GST-JMJD2C(1-420) H3K9me3 demethylation, DELFIA europium. inhibition, % at 2.35 µM. 330,000 tested, 0.069% active;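 active = more than half of a compound's replicate wells show inhibition beyond 50%, single wells judged on their own value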;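 also: signal counts dimethyl H3K9 product captured on neutravidin plate; 0% = median of DMSO wells and 100% = 0.3 times that DMSO median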
Jurkat NFkB inh – inhibitors of the PMA/ionomycin-induced NF-kB reporter in Jurkat cells; inhibition, % at 4 µM; 330,000 tested, 0.53% active; PMA/ionomycin-induced NF-kB luciferase reporter, luminescence; in the data active = inhibition above about 50%
NR2E3 ag conf – NR2E3 agonism confirmed in two-hybrid assay. inhibition, % at 3.98 µM. 2,300 tested, 51% active. shares compounds with NR2E3 ag-2. CHO-S mammalian two-hybrid NR2E3-NCOR, luciferase luminescence. AID 624378;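 active = average inhibition above a cutoff equal to the mean inhibition of all tested compounds plus one SD, cut at about 70% in these data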;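 also: 0% = DMSO in NR2E3 cells and 100% = DMSO in cells lacking NR2E3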
GAL4-VP16 luc – reduces GAL4-VP16 reporter signal in NR2E3 counterscreen | shares compounds with NR2E3 ag-2 | CHO-S GAL4-VP16 luciferase reporter, luminescence | inhibition, % at 3.98 µM | 2,300 tested, 29% active;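 active = mean inhibition above a cutoff equal to the average over all tested compounds plus one standard deviation, cut at about 70% in these data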;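 also: luciferase from a UAS reporter driven by GAL4-VP16 transactivation; 0% = DMSO with VP16-transfected cells and 100% = DMSO with cells lacking VP16; higher means less reporter light so more repression of VP16 activity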
* marks the source's active call; other numbers are inactive results. This is a sample that favours compounds with a hit; in the whole collection about 1.5% have one here.

What do the screens show for `COc1ccc(CCNC(=O)Cc2ccc(OCc3ccccc3)c(OC)c2[N+](=O)[O-])cc1OCc1ccccc1`?
NR2E3 ag-1: 2; NR2E3 ag-2: 101*; 697 NFkB inh: -22; GalR3 antag: -4; GASC-1 inh: -5; Jurkat NFkB inh: 12; NR2E3 ag conf: 88*; GAL4-VP16 luc: 73*

What do the screens show for `CC(C)c1cccc(-c2csc(C(C)(O)c3ccncc3)n2)c1` (configuration not stated)?
NR2E3 ag-2: 85*; GalR3 antag: -8; NR2E3 ag conf: 93*; GAL4-VP16 luc: 80*

Results for CCn1nc(C)cc1C(=O)N1CCCC(N(C)CCc2ccc(OC)c(OC)c2)C1 (configuration not stated) ?
NR2E3 ag-1: 2; NR2E3 ag-2: -22; 697 NFkB inh: -3; GalR3 antag: -2; GASC-1 inh: -1; Jurkat NFkB inh: -1

Results for COC(=O)c1c(C)oc2ccc(N(C(=O)c3ccncc3)S(=O)(=O)c3ccc(C)cc3)cc12 ?
NR2E3 ag-1: -1; NR2E3 ag-2: 85*; 697 NFkB inh: -43; GASC-1 inh: 26; Jurkat NFkB inh: 42; NR2E3 ag conf: 95*; GAL4-VP16 luc: 83*

How did CCCc1ccc(C(C)NC(=S)NCc2ccc(F)cc2)cc1 (configuration not stated) do in these assays?
NR2E3 ag-1: 2; NR2E3 ag-2: 77*; 697 NFkB inh: -17; GalR3 antag: 0; GASC-1 inh: 1; Jurkat NFkB inh: 1; NR2E3 ag conf: 29; GAL4-VP16 luc: 28

What do the screens show for `O=C(COC(=O)/C=C/c1cccc(F)c1)NC(=O)NC1CCCC1`?
NR2E3 ag-2: 12; 697 NFkB inh: 14; GalR3 antag: 2; GASC-1 inh: 0; Jurkat NFkB inh: 11

Results for CC(=O)Nc1ccc(-c2cc(C(=O)O)c3ccc(C)cc3n2)cc1 ?
NR2E3 ag-1: 0; NR2E3 ag-2: -12; 697 NFkB inh: -23; GalR3 antag: -2; GASC-1 inh: -9; Jurkat NFkB inh: -5

How did CCCN(CCC)CCNS(=O)(=O)c1ccc2c(c1)CCN2C(=O)C1CCC1 do in these assays?
NR2E3 ag-1: 1; NR2E3 ag-2: 1; 697 NFkB inh: -39; GalR3 antag: -5; GASC-1 inh: -5; Jurkat NFkB inh: -5

How did Fc1ccc2[nH]c3c(N4CCN(c5ccccc5)CC4)ncnc3c2c1 do in these assays?
NR2E3 ag-1: 1; NR2E3 ag-2: 80*; 697 NFkB inh: -21; GalR3 antag: -8; GASC-1 inh: -11; Jurkat NFkB inh: 27; NR2E3 ag conf: 96*; GAL4-VP16 luc: 80*

What do the screens show for `O=C(CSc1cccc[n+]1[O-])c1cc2ccccc2o1`?
NR2E3 ag-1: 2; NR2E3 ag-2: 78*; 697 NFkB inh: -31; GASC-1 inh: -12; Jurkat NFkB inh: -31; NR2E3 ag conf: -22; GAL4-VP16 luc: -16

Results for Cn1c(C(=O)N2CCN(c3nc4ccccc4s3)CC2)cc2sccc21 ?
NR2E3 ag-1: 0; NR2E3 ag-2: -16; 697 NFkB inh: 17; GalR3 antag: -5; GASC-1 inh: 3; Jurkat NFkB inh: 5

What do the screens show for `CN1OC[C@@H]2CN[C@H](c3ccc(-c4ccc(C#N)cc4)cc3)C[C@@H]21`?
NR2E3 ag-2: -62; GalR3 antag: 0

Results for OCCCCCNc1ncnc2ccccc12 ?
NR2E3 ag-1: 1; NR2E3 ag-2: 79*; 697 NFkB inh: -23; GalR3 antag: 5; GASC-1 inh: -6; Jurkat NFkB inh: 26; NR2E3 ag conf: 68; GAL4-VP16 luc: 62

How did Cn1c(=O)c2c(c3ccccc31)OC(C)(C)C=C2 do in these assays?
GalR3 antag: 3
